Reference: publication PMC10617274 (Therapeutic Advances in Infectious Disease, 2023)

Key:
[1] = Cytotoxicity in mouse peritoneal macrophages; assay type: cell-based, BALB/c mice; details: BALB/c, Macrophages CC50 + SD, resazurin
Procedure, shortened: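 Peritoneal lavage cells from BALB/c mice, in RPMI + 10% heat-inactivated FBS, seeded at 3 × 10⁵ macrophages/mL, left to adhere 2 h at 33°C, 5% CO₂; non-adherent cells washed off with PBS. Test compound from 650 µM top, 8 serial 1:2.5 dilutions, quadruplicate, 48 h. Then 3 mM resazurin (stock), fluorescence after 4 h; CC50 by non-linear curve fit; at least three independent trials.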

[2] = tested on: L. amazonensis promastigotes; assay: Susceptibility assay in promastigotes; assay type: cell-based, Leishmania amazonensis (MHOM/BR/77/LTB0016 strain); details: Leishmania amazonensis, 72 h, read-out: Promastigotes IC50 + SD

IC50 [2]: 30 ± 14 nM
Compound: C[C@@H]1[C@H](O)[C@@H](C)/C=C/C=C/C=C/C=C/C=C/C=C/C=C/[C@H](O[C@@H]2O[C@H](C)[C@@H](O)[C@H](N)[C@@H]2O)C[C@@H]2O[C@](O)(C[C@@H](O)C[C@@H](O)[C@H](O)CC[C@@H](O)C[C@@H](O)CC(=O)O[C@H]1C)C[C@H](O)[C@H]2C(=O)O [Amphotericin B]
CC50 at 48 h [1]: 5800 ± 500 nM
